Values after ≈ are worked out from the molar mass of the structure shown. Active and inactive are the calls of the source. The calls are words filed in the database; no cut-off is given here.
Tests used:
[1] = tested on: Xanthomonas axonopodis; experiment: Antimicrobial activity against Xanthomonas axonopodis ATCC 8718 assessed as inhibition of microbial growth at 50 ug/ml; assay type: functional, organism-based
Procedure, shortened: (§1)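 Single-dose growth-inhibition test at 50 μg/mL. Stock culture (50 μL) went into 10 mL tryptic soy broth and was shaken overnight at 37 °C; X. axonopodis was grown at 30 °C instead. OD was read at 625 nm and cells were adjusted to about 5 × 10^5 CFU per 100 μL well. Compound was added to a 100 μL final volume and plates were incubated overnight.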

[2] = tested on: Mycobacterium tuberculosis; experiment: Antimicrobial activity against Mycobacterium tuberculosis H37Rv assessed as inhibition of microbial growth at 50 ug/ml; assay type: functional, organism-based
[3] = tested on: Brucella neotomae; experiment: Antimicrobial activity against Brucella neotomae ATCC 23459 assessed as inhibition of microbial growth at 50 ug/ml; assay type: functional; procedure, shortened: as §1
[4] = tested on: Firmicutes; experiment: Antimicrobial activity against Firmicutes K940; assay type: functional; conditions: Bacillota
Procedure, shortened: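 Growth-inhibition assay against the inducing Actinobacteria (E906) and Firmicutes (K940) coculture isolates. Dose-response testing gave the MIC values. Bacteria were grown overnight in tryptic soy broth with shaking and read by OD at 625 nm. Wells were adjusted to about 5 × 10^5 CFU per 100 μL, compound was added to a 100 μL final volume, and plates were incubated overnight.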

[5] = tested on: Yersinia pestis; experiment: Antimicrobial activity against Yersinia pestis A1122 assessed as inhibition of microbial growth at 50 ug/ml; assay type: functional, organism-based
[6] = Retention time of the compound by HPLC method; assay type: physicochemical
[7] = tested on: Escherichia coli; experiment: Antimicrobial activity against Escherichia coli ATCC 25922 assessed as inhibition of microbial growth at 50 ug/ml; assay type: functional, organism-based; procedure, shortened: as §1
[8] = tested on: Pseudomonas aeruginosa; experiment: Antimicrobial activity against Pseudomonas aeruginosa ATCC 27853 assessed as inhibition of microbial growth at 50 ug/ml; assay type: functional, organism-based; procedure, shortened: as §1
[9] = tested on: Enterococcus faecalis; experiment: Antimicrobial activity against Enterococcus faecalis ATCC 29212 assessed as inhibition of microbial growth at 50 ug/ml; assay type: functional, organism-based
[10] = tested on: Burkholderia vietnamiensis; experiment: Antimicrobial activity against Burkholderia vietnamiensis ATCC BAA-248 assessed as inhibition of microbial growth at 50 ug/ml; assay type: functional; procedure, shortened: as §1

## Cc1cc(O)c2c3c4c(cc(O)c13)C(C)(C)C(=O)c1c(O)cc(O)c(c1-4)C2=O [HELIOMYCIN]
[1]
  inhibition: inactive
[2]
  inhibition: inactive
[3]
  inhibition: inactive
[4]
  MIC: 0.25 µg/mL (≈ 0.664 µM)
[5]
  inhibition: inactive
[6]
  Retention_time: 17.9 min
[7]
  inhibition: inactive
[8]
  inhibition: inactive
[9]
  inhibition: inactive
[10]
  inhibition: inactive

Reference: ChEMBL document CHEMBL3576808, “Phylum-specific regulation of resistomycin production in a Streptomyces sp. via microbial coculture” (J Nat Prod, 2015)
